Assay results from different studies.
Lines come from different studies, so protocols differ.
Organism: Staphylococcus epidermidis
Observed: microbial growth

With CC(C)Oc1c(-n2cc(-c3ccc(NC(=O)C(CC(N)=O)NC(=O)c4ccc(NC(=O)c5ccc(C#N)cc5)cc4)cc3)nn2)ccc(C(=O)Nc2ccc(C(=O)O)cc2)c1O (centres unmarked) the MIC was 0.125 µg/mL (DSM28765).
CC[C@H]1OC(=O)[C@H](C)[C@@H](O[C@H]2C[C@@](C)(OC)[C@@H](O)[C@H](C)O2)[C@H](C)[C@@H](O[C@@H]2O[C@H](C)C[C@H](N(C)C)[C@H]2O)[C@](C)(O)C[C@@H](C)C(=O)[C@H](C)[C@@H](O)[C@]1(C)O has an MIC of 0.78 µM (broth dilution; 12228).
CC(C)Oc1c(NC(=O)c2ccc(NC(=O)c3ccc(NC(=O)[C@H](CC(N)=O)NC(=O)c4ccc(NC(=O)c5ccc(C#N)s5)cc4)cc3)c(OC(C)C)c2O)ccc(C(=O)O)c1O has an MIC of ≤ 0.03 µg/mL (DSM28765).
The MIC of NCCCC[C@H](N)C(=O)Nc1ccc(-n2nc(C(F)(F)F)cc2-c2ccc3c(ccc4ccccc43)c2)cc1 is reported as 4 µg/mL (broth dilution; ATCC35984; 24 h).
O=C(O)CN1C(=O)/C(=C/c2c3ccccc3c(-c3ccc(N(c4ccccc4)c4ccccc4)cc3)c3ccccc23)SC1=S gave an MIC of > 1000 µg/mL (broth dilution; ATCC12228).
O=C(Nc1ncc([N+](=O)[O-])s1)C1CCCCC1 has an MIC of 31.3 µM (broth dilution).
The MIC of CC(C)Oc1c(NC(=O)c2ccc(NC(=O)[C@H](CC(N)=O)NC(=O)c3ccc(NC(=O)c4ccc(C#N)s4)cc3)cc2)ccc(C(=O)Nc2ccc(C(=O)O)cc2)c1O is reported as 0.5 µg/mL (DSM28765).
The MIC of CN[C@H](CC(C)C)C(=O)N[C@H]1C(=O)N[C@@H](CC(N)=O)C(=O)N[C@H]2C(=O)N[C@H]3C(=O)N[C@H](C(=O)N[C@H](C(=O)O)c4cc(O)cc(O)c4-c4cc3ccc4O)[C@H](O)c3ccc(c(Cl)c3)Oc3cc2cc(c3O[C@@H]2O[C@H](CO)[C@@H](O)[C@H](O)[C@H]2O[C@H]2C[C@](C)(N)[C@H](O)[C@H](C)O2)Oc2ccc(cc2Cl)[C@H]1O is reported as 0.98 µg/mL (broth dilution; ATCC12228).
For NC[C@H]1O[C@H](O[C@H]2[C@H](O)[C@@H](O[C@H]3O[C@H](CO)[C@@H](O)[C@H](N)[C@H]3O)[C@H](N)C[C@@H]2N)[C@H](N)C[C@@H]1O, the MIC was 0.78 µM (broth dilution; 12228).
With NCCCC[C@H](N)C(=O)Nc1ccc(-n2nc(C(F)(F)F)cc2-c2ccc3c(c2)Nc2ccccc2S3)cc1 the MIC was 4 µg/mL (broth dilution; ATCC35984; 24 h).
For O=C(O)CN1C(=O)/C(=C/c2c3ccccc3c(-c3ccc(N(c4ccccc4)c4ccccc4)cc3)c3ccccc23)NC1=S, the MIC was > 1000 µg/mL (broth dilution; ATCC12228).
